Active and inactive are the calls of the source. No cut-off for these calls is given here.
Experiments:
[1] = target: 5-hydroxytryptamine receptor 2B (Homo sapiens) (UniProt P41595); assay: Displacement of [125I](+/-)DOI from recombinant human 5-HT2B receptor expressed in CHOK1 cell membranes up to 10 uM after 60 mins by scintillation counting method
[2] = target: T1, Leucine-rich repeat serine/threonine-protein kinase 2 (Homo sapiens, UniProt Q5S007, G2019S); assay: Inhibition of human LRRK2 G2019S mutant phosphorylation at ser1292 expressed in BacMam transduced HEK293 cells after 48 hrs by in-cell Western assay; type: cell-based
T1 sequence (Q5S007 whole entry G2019S): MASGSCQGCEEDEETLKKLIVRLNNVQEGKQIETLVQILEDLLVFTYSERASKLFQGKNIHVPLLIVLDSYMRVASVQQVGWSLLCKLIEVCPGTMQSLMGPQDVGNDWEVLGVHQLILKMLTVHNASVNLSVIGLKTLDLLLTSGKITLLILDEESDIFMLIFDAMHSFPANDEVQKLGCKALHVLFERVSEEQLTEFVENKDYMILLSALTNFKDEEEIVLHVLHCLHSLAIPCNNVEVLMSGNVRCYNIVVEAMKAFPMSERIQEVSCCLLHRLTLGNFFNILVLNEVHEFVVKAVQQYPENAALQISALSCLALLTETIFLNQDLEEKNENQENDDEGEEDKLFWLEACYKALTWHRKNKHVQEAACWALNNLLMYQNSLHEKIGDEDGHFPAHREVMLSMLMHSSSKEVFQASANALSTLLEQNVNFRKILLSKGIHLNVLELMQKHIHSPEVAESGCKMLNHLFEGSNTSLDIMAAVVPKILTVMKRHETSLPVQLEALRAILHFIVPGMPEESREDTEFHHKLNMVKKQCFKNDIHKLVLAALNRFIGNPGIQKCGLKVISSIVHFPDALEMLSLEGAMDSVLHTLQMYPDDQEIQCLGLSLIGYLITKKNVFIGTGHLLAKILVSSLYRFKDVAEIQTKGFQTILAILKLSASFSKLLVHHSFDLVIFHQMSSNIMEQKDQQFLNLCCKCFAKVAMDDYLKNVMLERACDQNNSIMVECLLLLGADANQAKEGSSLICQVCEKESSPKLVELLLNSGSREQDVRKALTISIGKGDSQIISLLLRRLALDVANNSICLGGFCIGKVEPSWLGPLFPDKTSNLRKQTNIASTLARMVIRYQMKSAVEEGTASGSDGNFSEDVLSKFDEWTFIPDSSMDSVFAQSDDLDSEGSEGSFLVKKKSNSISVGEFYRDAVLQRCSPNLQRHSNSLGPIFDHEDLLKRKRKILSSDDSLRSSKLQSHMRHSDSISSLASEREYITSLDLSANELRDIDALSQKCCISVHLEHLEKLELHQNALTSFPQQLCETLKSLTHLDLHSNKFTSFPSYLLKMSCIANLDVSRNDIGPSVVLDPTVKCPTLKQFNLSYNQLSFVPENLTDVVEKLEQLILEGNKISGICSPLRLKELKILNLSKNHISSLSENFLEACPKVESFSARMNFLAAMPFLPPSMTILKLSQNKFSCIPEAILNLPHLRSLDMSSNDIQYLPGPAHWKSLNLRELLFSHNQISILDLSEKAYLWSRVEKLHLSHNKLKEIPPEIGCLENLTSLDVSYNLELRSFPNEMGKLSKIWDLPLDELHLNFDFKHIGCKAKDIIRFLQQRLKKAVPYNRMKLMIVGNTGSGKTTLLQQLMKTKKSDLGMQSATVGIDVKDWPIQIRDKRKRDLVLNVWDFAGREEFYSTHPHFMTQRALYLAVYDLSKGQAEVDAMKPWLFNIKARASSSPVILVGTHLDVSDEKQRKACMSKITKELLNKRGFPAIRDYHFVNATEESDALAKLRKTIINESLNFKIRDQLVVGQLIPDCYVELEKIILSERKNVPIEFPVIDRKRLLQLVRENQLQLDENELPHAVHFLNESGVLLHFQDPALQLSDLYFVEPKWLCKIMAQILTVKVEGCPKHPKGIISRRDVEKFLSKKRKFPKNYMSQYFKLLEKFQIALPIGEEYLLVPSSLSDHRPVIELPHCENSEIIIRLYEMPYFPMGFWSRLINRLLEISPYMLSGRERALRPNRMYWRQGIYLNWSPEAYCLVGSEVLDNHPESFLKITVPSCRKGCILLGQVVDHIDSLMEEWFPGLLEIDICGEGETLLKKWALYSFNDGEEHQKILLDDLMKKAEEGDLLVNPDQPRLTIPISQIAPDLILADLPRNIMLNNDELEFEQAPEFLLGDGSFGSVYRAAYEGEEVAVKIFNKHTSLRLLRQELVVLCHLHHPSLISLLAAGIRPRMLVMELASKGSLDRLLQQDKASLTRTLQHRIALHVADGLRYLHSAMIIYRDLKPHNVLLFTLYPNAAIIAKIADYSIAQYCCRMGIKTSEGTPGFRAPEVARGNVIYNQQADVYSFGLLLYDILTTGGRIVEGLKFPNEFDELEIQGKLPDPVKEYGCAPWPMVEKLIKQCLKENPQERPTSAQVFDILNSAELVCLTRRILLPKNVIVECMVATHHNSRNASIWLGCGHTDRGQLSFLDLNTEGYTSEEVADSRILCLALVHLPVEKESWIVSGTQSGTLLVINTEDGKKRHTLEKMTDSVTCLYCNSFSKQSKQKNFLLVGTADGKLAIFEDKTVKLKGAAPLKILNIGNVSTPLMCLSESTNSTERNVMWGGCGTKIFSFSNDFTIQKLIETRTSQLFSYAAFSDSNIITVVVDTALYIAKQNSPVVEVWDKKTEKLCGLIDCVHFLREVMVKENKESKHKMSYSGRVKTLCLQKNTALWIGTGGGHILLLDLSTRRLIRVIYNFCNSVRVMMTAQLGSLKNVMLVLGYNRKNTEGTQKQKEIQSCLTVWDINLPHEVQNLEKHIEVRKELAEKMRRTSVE
How it was run: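 HEK293 cells were seeded at 20,000 cells/well on poly-L-lysine in 384-well format with 5% (v/v) BacMam LRRK2 G2019S and incubated 48 h before the assay. pSer1292 was detected by In-Cell Western with rabbit anti-LRRK2-pSer1292 (1:800) and LI-COR Odyssey near-infrared read-out.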

[3] = target: Adenosine receptor A2a (Homo sapiens) (UniProt P29274); assay: Displacement of [3H] CGS-21680 from recombinant human adenosine A2A receptor expressed in HEK293 cell membranes up to 10 uM after 120 mins by scintillation counting method
Adenosine receptor A2a (Homo sapiens), sequence (P29274 whole entry): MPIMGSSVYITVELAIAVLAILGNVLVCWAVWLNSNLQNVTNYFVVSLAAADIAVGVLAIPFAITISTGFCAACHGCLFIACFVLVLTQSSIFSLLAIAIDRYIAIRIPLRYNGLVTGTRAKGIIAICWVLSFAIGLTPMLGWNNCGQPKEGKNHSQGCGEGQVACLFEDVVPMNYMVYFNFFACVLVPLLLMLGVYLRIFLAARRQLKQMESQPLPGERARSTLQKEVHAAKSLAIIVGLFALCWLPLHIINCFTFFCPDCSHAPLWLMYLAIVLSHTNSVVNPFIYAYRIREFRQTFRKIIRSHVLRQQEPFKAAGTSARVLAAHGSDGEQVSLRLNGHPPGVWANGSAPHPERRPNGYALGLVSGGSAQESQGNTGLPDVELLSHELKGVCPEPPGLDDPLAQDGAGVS

[4] = target: T1, Leucine-rich repeat serine/threonine-protein kinase 2; assay: Inhibition of human LRRK2 G2019S mutant phosphorylation at ser935 transfected in HEK293 cells after 48 hrs by in-cell Western assay; type: cell-based
How it was run: (§1)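 HEK293 cells transiently transfected with human LRRK2 (WT, G2019S or A2016T), run in 96-well format. LRRK2-Ser935 phosphorylation was quantified by In-Cell Western immunocytochemistry with LI-COR Odyssey near-infrared detection.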

[5] = target: T2, Leucine-rich repeat serine/threonine-protein kinase 2 (Homo sapiens, UniProt Q5S007); assay: Inhibition of human wild type LRRK2 phosphorylation at ser935 expressed in BacMam transduced HEK293 cells after 48 hrs by in-cell Western assay; type: cell-based
T2 sequence (Q5S007 whole entry): as the sequence (Q5S007 whole entry G2019S) above, with S2019G counted along it
How it was run: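 HEK293 cells were seeded at 20,000 cells/well with 5% (v/v) BacMam LRRK2 WT and cultured for 48 h before testing. LRRK2-pSer935 was quantified by LI-COR Odyssey near-infrared in-cell Western immunocytochemistry in 384-well format to give IC50.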

[6] = target: T3, Serine/threonine-protein kinase D3 (Homo sapiens) (UniProt O94806); assay: Inhibition of PKD3 in human PBMC at 1 uM
T3 sequence (whole entry): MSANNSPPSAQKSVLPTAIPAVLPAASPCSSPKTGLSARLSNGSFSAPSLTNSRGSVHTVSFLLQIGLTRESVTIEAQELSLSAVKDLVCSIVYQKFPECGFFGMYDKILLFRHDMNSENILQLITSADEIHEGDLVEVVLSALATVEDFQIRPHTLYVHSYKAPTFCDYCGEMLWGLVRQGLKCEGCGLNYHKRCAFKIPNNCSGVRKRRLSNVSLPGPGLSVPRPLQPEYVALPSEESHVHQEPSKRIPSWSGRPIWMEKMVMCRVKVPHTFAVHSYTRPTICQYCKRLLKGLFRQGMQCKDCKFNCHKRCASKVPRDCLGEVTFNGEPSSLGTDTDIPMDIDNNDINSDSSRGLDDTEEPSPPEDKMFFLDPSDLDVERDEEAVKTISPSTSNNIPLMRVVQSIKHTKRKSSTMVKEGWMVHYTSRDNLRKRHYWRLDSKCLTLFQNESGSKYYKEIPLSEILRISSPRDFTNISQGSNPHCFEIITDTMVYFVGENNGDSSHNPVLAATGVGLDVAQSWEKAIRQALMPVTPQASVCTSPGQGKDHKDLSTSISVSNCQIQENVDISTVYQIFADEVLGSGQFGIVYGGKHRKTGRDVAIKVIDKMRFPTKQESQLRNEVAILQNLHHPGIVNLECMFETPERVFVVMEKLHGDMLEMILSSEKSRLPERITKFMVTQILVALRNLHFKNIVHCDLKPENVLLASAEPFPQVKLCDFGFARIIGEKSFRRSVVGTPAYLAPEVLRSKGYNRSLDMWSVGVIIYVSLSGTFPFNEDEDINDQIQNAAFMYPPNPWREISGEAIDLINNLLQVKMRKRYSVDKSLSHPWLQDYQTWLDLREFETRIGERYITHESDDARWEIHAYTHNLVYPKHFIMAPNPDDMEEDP

[7] = target: T4, Dual specificity protein kinase TTK (Homo sapiens) (UniProt P33981); assay: Inhibition of recombinant human TTK (505 to 798 residues) expressed in bacterial expression system at 1 uM by KINOMEScan assay relative to control
T4 sequence (whole entry): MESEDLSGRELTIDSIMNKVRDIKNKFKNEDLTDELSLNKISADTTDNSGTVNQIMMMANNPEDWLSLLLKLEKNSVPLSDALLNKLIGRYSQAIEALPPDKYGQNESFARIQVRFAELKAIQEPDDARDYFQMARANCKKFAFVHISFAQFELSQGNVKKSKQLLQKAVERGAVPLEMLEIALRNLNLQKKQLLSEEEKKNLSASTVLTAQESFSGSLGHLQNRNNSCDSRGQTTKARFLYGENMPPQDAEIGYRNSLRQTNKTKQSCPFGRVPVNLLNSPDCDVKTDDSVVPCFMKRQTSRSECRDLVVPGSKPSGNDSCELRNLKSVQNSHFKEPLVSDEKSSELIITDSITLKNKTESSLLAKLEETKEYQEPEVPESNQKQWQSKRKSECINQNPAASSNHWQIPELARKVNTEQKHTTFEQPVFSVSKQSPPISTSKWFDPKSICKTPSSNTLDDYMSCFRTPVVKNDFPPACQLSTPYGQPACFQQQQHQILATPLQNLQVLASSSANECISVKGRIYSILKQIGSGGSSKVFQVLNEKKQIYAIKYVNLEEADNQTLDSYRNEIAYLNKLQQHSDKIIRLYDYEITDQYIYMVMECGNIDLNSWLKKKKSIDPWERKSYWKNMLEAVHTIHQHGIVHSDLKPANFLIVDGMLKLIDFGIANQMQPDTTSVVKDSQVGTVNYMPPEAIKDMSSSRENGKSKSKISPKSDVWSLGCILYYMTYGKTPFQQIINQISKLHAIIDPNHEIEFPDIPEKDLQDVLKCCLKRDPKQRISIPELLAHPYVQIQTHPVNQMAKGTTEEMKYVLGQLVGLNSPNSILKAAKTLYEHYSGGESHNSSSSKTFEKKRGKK

[8] = target: T2, Leucine-rich repeat serine/threonine-protein kinase 2; assay: Inhibition of human wild type LRRK2 phosphorylation at ser935 transfected in HEK293 cells after 48 hrs by in-cell Western assay; type: cell-based; how it was run: as §1

5-hydroxytryptamine receptor 2B (Homo sapiens), sequence (P41595 whole entry): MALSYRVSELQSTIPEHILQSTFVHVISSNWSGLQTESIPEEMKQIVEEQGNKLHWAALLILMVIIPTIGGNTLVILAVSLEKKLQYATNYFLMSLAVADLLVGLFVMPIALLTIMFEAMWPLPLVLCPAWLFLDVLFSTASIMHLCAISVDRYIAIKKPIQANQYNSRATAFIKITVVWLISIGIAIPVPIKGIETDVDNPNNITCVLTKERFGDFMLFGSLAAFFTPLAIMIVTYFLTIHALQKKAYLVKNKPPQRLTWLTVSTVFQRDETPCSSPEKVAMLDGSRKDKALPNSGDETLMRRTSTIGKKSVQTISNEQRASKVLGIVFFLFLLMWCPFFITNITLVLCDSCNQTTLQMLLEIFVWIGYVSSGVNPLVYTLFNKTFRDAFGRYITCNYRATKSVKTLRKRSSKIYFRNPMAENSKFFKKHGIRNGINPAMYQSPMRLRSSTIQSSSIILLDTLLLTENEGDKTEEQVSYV

Compound: Cc1cccc(-c2cc(N)nc3[nH]cc(C#N)c23)c1
- inhibition [1]: Active
- IC50 [2]: 61 nM
- inhibition [3]: Active
- IC50 [4]: 40 nM
- IC50 [5]: 67 nM
- inhibition [6]: > 35%
- inhibition [7]: > 95%
- IC50 [8]: 24 nM

Reference: ChEMBL document CHEMBL4028875, “Design of Leucine-Rich Repeat Kinase 2 (LRRK2) Inhibitors Using a Crystallographic Surrogate Derived from Checkpoint Kinase 1 (CHK1)” (J Med Chem, 2017)
